Screening data: PubChem BioAssay, several laboratories
STAT3 inh: reduces IL-6 driven STAT3 reporter signal. 190,000 compounds, 0.89% hits. inhibition, % at 5.5 µM. U3A cells, IL-6 STAT3-luciferase reporter, luminescence; host cell line lacks STAT1. AID 862;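 active = inhibition above the mean inhibition across all screened compounds plus 3 SD, cut at about 44% in these data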;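 note: 0% = DMSO only wells and 100% = 100 µM nifuroxazide control wells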
STAT1 blocker: inhibitors of IFN-gamma induced STAT1 signaling | NIH 3T3 STAT1-luciferase reporter, luminescence | inhibition, % at 5.5 µM | 200,000 compounds, 0.35% hits | AID 920;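 active = inhibition above a set limit, the mean inhibition across all tested compounds plus 3 SD, cut at about 34% in these data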;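 note: 0% = IFN-gamma with DMSO and 100% = IFN-gamma with 300 µM nifuroxazide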
Cl transport mod: modulates chloride dependent transport by human KCC2; B-score of Tl+ flux slope (higher = more flux/activation; lower = inhibition) at 10 µM; AID 1456; KCC2 cells, thallium flux FluoZin-2 fluorescence; Q9H2X9; 190,000 compounds, 2.2% hits;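 active = thallium flux slope and its plate-corrected score both differing from the plate sample mean at a set confidence after two filtering rounds, in either direction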;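 note: slope of fluorescence scaled to starting intensity during 10 to 20 s after thallium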
STAT3 act: activators of IL-6 induced STAT3 signaling | U3A cells, IL-6 STAT3-luciferase reporter, luminescence; 100% = signal with IL-6 EC80 alone | activation (% of control), % at 5.6 µM | 190,000 compounds, 0.91% hits;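 active = activation above the screen-wide mean of compound activation plus 3 SD, cut at about 130% in these data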;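 note: 0% = background luminescence of wells with medium and substrate only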
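Detection: reporter luminescence signal / Assay system: STAT1-lacking human U3A cells, STAT3 luciferase reporter / Incubation: compound pre-incubation 1 h before IL-6, then 6 h stimulation at 37 °C / Control set: IL-6-only high control / Read-out: % activation relative to IL-6 control / Probe or stimulus: Interleukin-6, 33 ng/mL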
HSV augment: HSV replication enhancement; HSV replication augmentation in cells, fold increase; maximum fold increase; 220,000 compounds, 0.005% hits; AID 1956; in the data active = maximum fold increase above about 1.5; tested in PC3 cells
STAT1 act: STAT1 signaling activation. AID 932. activation (% of control), % at 5.5 µM. NIH 3T3 STAT1-luciferase reporter, IFN-gamma, luminescence; 100% = IFN-gamma alone, no compound. 200,000 compounds, 2.6% hits;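 active = activation above the screen-wide mean activation plus 3 SD, cut at about 130% in these data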;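 note: raw ratio to IFN-gamma control signal so 100% means no change and 0% no light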
STAT1 act conf: confirmation of STAT1 signaling activators; NIH 3T3 STAT1-luciferase reporter, IFN-gamma potentiation, luminescence; 100% = IFN-gamma EC80 alone, no compound; 1,200 compounds, 97% hits; AID 1262; shares compounds with STAT1 act; activation (% of control), % at 5.7 µM;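 active = activation above a set limit carried over from the earlier primary STAT1 screen, cut at about 140% in these data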;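 note: simple ratio to median IFN-gamma plus DMSO wells so 0% means no light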
NFkB act: counter-screen for STAT1 activators: NF-kappaB activation; AID 1306; 1,200 compounds, 43% hits; activation (% of control), % at 5.7 µM; shares compounds with STAT1 act; HEK293T NF-kB luciferase reporter, TNF-alpha stimulated, luminescence; 100% = TNF-alpha with vehicle only;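 active = activation above the mean of solvent-only control wells plus 3 SD, set per campaign, cut at about 130% in these data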;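 note: TNF-alpha given at a submaximal dose yielding about 80% of full reporter signal; values are well signal over median control so 100% means no change and 0% no light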
STAT3 act STAT1c: activates human STAT3, counter-screen to STAT1 activators. shares compounds with STAT1 act. U3A cells STAT3-luciferase reporter, IL-6, luminescence; cells lack STAT1; 100 = IL-6 alone, no compound effect. activation (% of control), % at 5.7 µM. 1,200 compounds, 46% hits. AID 1316;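 active = activation above the solvent-only control well mean plus 3 SD, set per plate batch, cut at about 110% in these data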;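 note: 0% = no luminescence and 100% = median IL-6 plus DMSO wells; higher means more STAT3 reporter activation so hits are non-selective activators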
Active calls of the source: *; i = inactive; . = no result shown. Compounds with a hit are over-represented: about 5.5% of the library has one in this group of screens.

SMILES	STAT3 inh	STAT1 blocker	Cl transport mod	STAT3 act	HSV augment	STAT1 act	STAT1 act conf	NFkB act	STAT3 act STAT1c
Nc1nn(-c2ccccc2)c(N)c1N=Nc1ccc2c(c1)OCO2	3	-85	.	99	i	178*	253*	135*	112*
O=C(NCCc1ccccc1)C1CCN(C2CCN(C(=O)CC3=CCCCC3)CC2)CC1	4	0	.	100	i	99	.	.	.
Cc1noc(C)c1C(=O)NC(C)c1ccc(Cl)cc1Cl (centres undefined)	26	1	-0.85	82	i	99	.	.	.
CCOC(=O)c1c(C)nc2c3ccccc3ccn12	-12	-57	0.34	114	i	153*	202*	131	120*
Cc1noc(C)c1COc1ccc(C(=O)OCC(N)=O)cc1	2	-2	0.85	105	i	101	.	.	.
Cc1nc(N=C(N)N)nc2ccccc12	-18	-3	.	116	i	103	.	.	.
COc1ccccc1/C=C/C(=O)Nc1ccc2c(c1)OCCO2	4	-89	-0.64	96	i	179*	238*	124	105
CC(C)Oc1cccc(C(=O)Nc2ccc(Br)cc2F)c1	31	-69	0.47	76	i	162*	209*	119	91
CCC(=O)N[C@@H]1CC(C(C)(C)NC(=O)CC)CC=C1C (some centres undefined)	-3	8	0.57	105	i	93	.	.	.
O=C(NC(=S)Nc1ccc(O)cc1)c1ccccc1Cl	-3	-18	0.71	104	i	115	.	.	.
CC1CCN(c2oc(Cc3cccc4ccccc34)nc2C#N)CC1	9	-3	.	99	i	102	.	.	.
Cc1cccc(NC(=O)c2sc(Cl)nc2C)c1C	9	-3	0.013	93	i	102	.	.	.
O=C(NC1=NCCS1)c1ccc(-c2ccc(Cl)cc2)o1	22	-61	-1.2	84	i	156*	187*	126	94
CCCn1nc(C(=O)Nc2nc3ccccc3[nH]2)c2ccccc2c1=O	24	10	-0.79	79	i	91	.	.	.
COc1ccc(CNc2ccc3c(c2)nc(C)n3C)cc1	11	-55	-0.0078	92	i	151*	168*	127	116*
COc1ccc(C(=O)c2oc3ccc(OC)cc3c2N)cc1	1	-59	-0.56	98	i	151*	139*	148*	111*
Cc1ccc(S(=O)(=O)N2CCCCC2)cc1NC(=O)COC(=O)Cc1cccc(C(F)(F)F)c1	23	6	-0.012	86	.	94	.	.	.
CCCNc1nc2c(c(=O)n(C)c(=O)n2C)n1CCc1ccccc1	14	19	0.054	90	i	83	.	.	.
COc1ccc(N=C(C)C2=C(O)c3ccccc3C2=O)cc1	29	-73	0.024	74	i	165*	209*	103	88
Cc1nn(Cc2ccccc2Cl)c(Cl)c1C(=O)NCCc1ccccc1	-5	-82	-0.97	105	i	173*	193*	120	141*
CC(C)=CC(=O)Nc1nc2ccc([N+](=O)[O-])cc2s1	7	-91	0.37	100	i	181*	180*	126	107
Cc1nn(-c2ccccc2)c(Cl)c1/C=N/NC(N)=O	.	.	1.2	.	i	.	.	.	.
